In ChEMBL document CHEMBL1128453, “Peptidyl alpha-ketoheterocyclic inhibitors of human neutrophil elastase. 3. In vitro and in vivo potency of a series of peptidyl alpha-ketobenzoxazoles” (J Med Chem, 1995):

Experiments:
Neutrophil elastase = biological target: T1, Neutrophil elastase (Homo sapiens, UniProt P08246); assay: Inhibition of human neutrophil elastase-catalyzed hydrolysis of the synthetic substrate MeO-Suc-Ala-Ala-Pro-Val-pNa
T1 sequence (P08246 whole entry): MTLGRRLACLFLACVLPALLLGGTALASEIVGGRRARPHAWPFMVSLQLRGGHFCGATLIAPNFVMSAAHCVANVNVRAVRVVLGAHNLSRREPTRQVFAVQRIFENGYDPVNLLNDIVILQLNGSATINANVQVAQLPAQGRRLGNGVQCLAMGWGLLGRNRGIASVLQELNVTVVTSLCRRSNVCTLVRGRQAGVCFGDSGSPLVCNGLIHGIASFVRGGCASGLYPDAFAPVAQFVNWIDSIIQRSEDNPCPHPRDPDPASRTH

[1] = Percent reduction in leukocytes following elastase challenge/treatment.; assay type: functional; design: concentration or dose not given beside the values
How it was run: (§1)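 Male Syrian hamsters (90–110 g), anaesthetised with brevital sodium (30 mg/kg ip), received intratracheal HNE (400 μg in 0.01 M PBS). Test agent was given intratracheally, either admixed with the enzyme or predosed (shortest interval 6 h). Dose interval is the longest with significant lesion inhibition. At 24 h, wet lung weight/body weight and lavage red/white cells (Coulter) were measured. Results are % reduction scaled between the HNE and saline controls (p = 0.05).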

[2] = Percentage reduction in erythrocytes following elastase challenge/treatment.; assay type: functional; design: concentration or dose not given beside the values; how it was run: as §1
[3] = biological target: T2, Neutrophil elastase (Homo sapiens) (UniProt P08246); settings: Lung
T2 sequence (whole entry): T1 sequence (P08246 whole entry)

[4] = Evaluated for the percent reduction relative to HNE and saline controls of red blood cells; assay type: functional; how it was run: as §1
Cricetinae gen. sp. [5] = assay: Compound is evaluated for wet lung weight (LW) relative to body weight (Bw).Value is statistically significant relative to control (p = 0.05).; assay type: functional; how it was run: as §1
[6] = Evaluated for the percent reduction relative to HNE and saline controls of white blood cells; assay type: functional; how it was run: as §1
Cricetinae gen. sp. [7] = assay: Dose interval reported as the longest interval at which significant inhibition of HNE induced uM Dose of HNE used was 400 ug/hamster; assay type: functional; how it was run: as §1
[8] = Evaluated for the percent reduction relative to HNE and saline controls of red blood cells. An asterisk (*) indicates (p = 0.05).; assay type: functional; how it was run: as §1

SMILES	Ki (Neutrophil elastase)	Reduction [1]	Reduction [2]	Lw/Bw [3]	further results
COC(=O)c1ccc2nc(C(=O)[C@@H](NC(=O)[C@@H]3CCCN3C(=O)[C@@H](NC(=O)OCc3ccccc3)C(C)C)C(C)C)oc2c1	0.55 nM				
COC(=O)c1ccc2oc(C(=O)[C@@H](NC(=O)[C@@H]3CCCN3C(=O)[C@@H](NC(=O)c3ccc(NC(=O)NS(=O)(=O)c4ccc(Cl)cc4)cc3)C(C)C)C(C)C)nc2c1	0.06 nM	-31%	13%	48	
CC(C)[C@H](NC(=O)[C@@H]1CCCN1C(=O)[C@@H](NC(=O)c1ccc(C(=O)OC(C)(C)C)cc1)C(C)C)C(=O)c1nc2ccccc2o1					Reduction [4]: 29%; Lw/Bw (Cricetinae gen. sp. [5]): 41; Reduction [6]: -14%
COC(=O)c1ccc2oc(C(=O)[C@@H](NC(=O)[C@@H]3CCCN3C(=O)[C@@H](NC(=O)c3ccc(C(=O)NS(=O)(=O)c4ccc(Cl)cc4)cc3)C(C)C)C(C)C)nc2c1	0.1 nM	-32%	71%	67	
CC(C)[C@H](NC(=O)[C@@H]1CCCN1C(=O)[C@@H](NC(=O)OCc1ccccc1)C(C)C)C(=O)c1nc2cc(Cl)ccc2o1	1.1 nM				
COc1ccc2oc(C(=O)[C@@H](NC(=O)[C@@H]3CCCN3C(=O)[C@@H](NC(=O)OCc3ccccc3)C(C)C)C(C)C)nc2c1	1.9 nM				
CC(C)[C@H](NC(=O)[C@@H]1CCCN1C(=O)[C@@H](NC(=O)c1ccc(C(=O)NS(=O)(=O)c2ccccc2)cc1)C(C)C)C(=O)c1nc2ccccc2o1	0.5 nM	64%	58%	29	Dose interval (Cricetinae gen. sp. [7]): 6 h
CC(C)[C@H](NC(=O)[C@@H]1CCCN1C(=O)[C@@H](NC(=O)c1ccc(C(=O)NS(C)(=O)=O)cc1)C(C)C)C(=O)c1nc2ccccc2o1	4.6 nM	78%	84%	87	
COC(=O)c1ccc2oc(C(=O)[C@@H](NC(=O)[C@@H]3CCCN3C(=O)[C@@H](NC(=O)c3ccc(S(N)(=O)=O)cc3)C(C)C)C(C)C)nc2c1		30%	-32%	15	
CC(C)[C@H](NC(=O)[C@@H]1CCCN1C(=O)[C@@H](NC(=O)OCc1ccccc1)C(C)C)C(=O)c1nc2cc(C#N)ccc2o1	1.8 nM				
CC(C)[C@H](NC(=O)[C@@H]1CCCN1C(=O)[C@@H](NC(=O)OCc1ccccc1)C(C)C)C(=O)c1nc2cc(CO[Si](C)(C)C(C)(C)C)ccc2o1	0.43 nM				
COC(=O)c1ccc2nc(C(=O)[C@@H](NC(=O)[C@@H]3CCCN3C(=O)[C@@H](NC(=O)c3ccc(C(=O)NS(=O)(=O)c4ccc(Cl)cc4)cc3)C(C)C)C(C)C)oc2c1		72%	76%		
COC(=O)c1ccc(C(=O)N[C@H](C(=O)N2CCC[C@H]2C(=O)N[C@H](C(=O)c2nc3ccccc3o2)C(C)C)C(C)C)cc1		-5%			Reduction [4]: 17%
COC(=O)Cc1ccc2oc(C(=O)[C@@H](NC(=O)[C@@H]3CCCN3C(=O)[C@@H](NC(=O)OCc3ccccc3)C(C)C)C(C)C)nc2c1	1.1 nM				
CC(C)[C@H](NC(=O)[C@@H]1CCCN1C(=O)[C@@H](NC(=O)c1ccc(C(=O)NS(=O)(=O)c2ccc(Cl)cc2)cc1)C(C)C)C(=O)c1nc2cc(C(=O)O)ccc2o1	0.65 nM	66%	94%	63	
CC(C)[C@H](NC(=O)[C@@H]1CCCN1C(=O)[C@@H](NC(=O)c1ccc(C(=O)O)cc1)C(C)C)C(=O)c1nc2ccccc2o1		-1%			Reduction [8]: 49%
CC(C)[C@H](NC(=O)[C@@H]1CCCN1C(=O)[C@@H](NC(=O)OCc1ccccc1)C(C)C)C(=O)c1nc2cc(CO)ccc2o1	2.4 nM				
COC(=O)c1ccc2oc(C(=O)[C@@H](NC(=O)[C@@H]3CCCN3C(=O)[C@@H](NC(=O)OCc3ccccc3)C(C)C)C(C)C)nc2c1	0.37 nM				
CC(C)[C@H](NC(=O)[C@@H]1CCCN1C(=O)[C@@H](NC(=O)c1ccc(C(=O)NS(=O)(=O)c2ccc(Cl)cc2)cc1)C(C)C)C(=O)c1nc2ccccc2o1		84%	80%		Dose interval (Cricetinae gen. sp. [7]): 6 h
CC(C)[C@H](NC(=O)[C@@H]1CCCN1C(=O)[C@@H](NC(=O)OCc1ccccc1)C(C)C)C(=O)c1nc2cc(CC(=O)O)ccc2o1	4.4 nM				
CC(C)[C@H](NC(=O)[C@@H]1CCCN1C(=O)[C@@H](NC(=O)c1ccc(C(=O)NS(=O)(=O)c2ccc(Cl)cc2)cc1)C(C)C)C(=O)c1nc2cc(CO)ccc2o1	0.66 nM	39%	46%	30	
CC(C)[C@H](NC(=O)[C@@H]1CCCN1C(=O)[C@@H](NC(=O)c1ccc(NC(=O)NS(=O)(=O)c2ccc(Cl)cc2)cc1)C(C)C)C(=O)c1nc2ccccc2o1		82%	68%		Dose interval (Cricetinae gen. sp. [7]): 6 h
COc1ccc2oc(C(=O)[C@@H](NC(=O)[C@@H]3CCCN3C(=O)[C@@H](NC(=O)c3ccc(C(=O)NS(=O)(=O)c4ccc(Cl)cc4)cc3)C(C)C)C(C)C)nc2c1	0.66 nM	24%	21%	48	
CC(C)[C@H](NC(=O)[C@@H]1CCCN1C(=O)[C@@H](NC(=O)c1ccc(C(=O)NS(=O)(=O)c2ccc(Cl)cc2)cc1)C(C)C)C(=O)c1nc2cc(O)ccc2o1		40%	57%	38	
CC(C)[C@H](NC(=O)[C@@H]1CCCN1C(=O)[C@@H](NC(=O)OCc1ccccc1)C(C)C)C(=O)c1nc2cc(C(=O)ON)ccc2o1	1 nM				
CC(C)[C@H](NC(=O)[C@@H]1CCCN1C(=O)[C@@H](NC(=O)c1ccc(NC(=O)NS(=O)(=O)c2ccccc2)cc1)C(C)C)C(=O)c1nc2ccccc2o1	0.6 nM	31%	62%	63	
CC(C)[C@H](NC(=O)[C@@H]1CCCN1C(=O)[C@@H](NC(=O)c1ccc(C(=O)NS(=O)(=O)C(C)C)cc1)C(C)C)C(=O)c1nc2ccccc2o1	1.5 nM	70%	60%	68	
CC(C)[C@H](NC(=O)[C@@H]1CCCN1C(=O)[C@@H](NC(=O)c1ccc(S(N)(=O)=O)cc1)C(C)C)C(=O)c1nc2ccccc2o1		-42%	-44%		
COC(=O)c1ccc2oc(C(=O)[C@@H](NC(=O)[C@@H]3CCCN3C(=O)[C@@H](NC(=O)c3ccc(NS(=O)(=O)C(F)(F)F)cc3)C(C)C)C(C)C)nc2c1	0.3 nM	77%	82%	71	
CC(C)[C@H](NC(=O)[C@@H]1CCCN1C(=O)[C@@H](NC(=O)OCc1ccccc1)C(C)C)C(=O)c1nc2cc(C(=O)O)ccc2o1	4.2 nM				
